These results are taken from ChEMBL document CHEMBL1131435, “Biphenylsulfonamide endothelin antagonists: structure-activity relationships of a series of mono- and disubstituted analogues and pharmacology of the orally active endothelin antagonist 2'-amino-N- (3,4-dimethyl-5-isoxazolyl)-4'-(2-methylpropyl)[1, 1'-biphenyl]-2-sulfonamide (BMS-187308)” (J Med Chem, 1998).

Assay [1] addresses Endothelin receptor type B (Rattus norvegicus) (UniProt P21451). The experiment in a line: Inhibition of [125I]ET-1 binding to rat cerebellum membranes (Endothelin B receptor) was determined in a radioligand binding assay.
The target of assay [2] is Endothelin-1 receptor (Rattus norvegicus). The experiment in a line: Ability to inhibit Endothelin A receptor induced contractions in rabbit carotid artery rings (ETA) was determined in an in vitro functional assay.
For assay [3], the target named is T1, Endothelin-1 receptor (Rattus norvegicus, UniProt P26684).
T1 sequence (P26684 whole entry): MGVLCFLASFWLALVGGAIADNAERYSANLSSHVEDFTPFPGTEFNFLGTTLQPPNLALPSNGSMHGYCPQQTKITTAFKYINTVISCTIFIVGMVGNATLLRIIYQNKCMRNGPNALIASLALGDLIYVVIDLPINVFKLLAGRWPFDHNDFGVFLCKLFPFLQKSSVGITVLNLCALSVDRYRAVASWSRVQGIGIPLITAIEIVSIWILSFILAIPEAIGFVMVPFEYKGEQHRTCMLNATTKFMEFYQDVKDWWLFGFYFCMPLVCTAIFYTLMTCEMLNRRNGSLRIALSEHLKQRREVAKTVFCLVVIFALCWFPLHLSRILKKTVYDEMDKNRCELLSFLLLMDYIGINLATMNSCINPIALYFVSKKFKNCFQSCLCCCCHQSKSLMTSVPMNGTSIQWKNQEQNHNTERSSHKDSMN
Kind of assay: Ability to inhibit binding of [125I]ET1 to membranes prepared from A10 rat thoracic aorta smooth muscle (Endothelin A receptor) was determined by radioligand binding assay. The format is tissue-based. The gist of the method: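 Competition binding of [125I]ET-1 to membranes prepared from A10 rat thoracic aorta smooth muscle cells (ET_A). Data were fitted iteratively to a one- or two-site binding model, and Ki was calculated from the IC50. Values are reported as Ki ± SE.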

Assay [4] concerns the target T1, Endothelin-1 receptor. The experiment in a line: Ability to inhibit binding of [125I]ET1 to membranes prepared from A10 rat thoracic aorta smooth muscle Endothelin A receptor. In kind it is tissue-based.
The target of assay [5] is T2, Endothelin receptor type B (Rattus norvegicus, UniProt P21451).
T2 sequence (P21451 whole entry): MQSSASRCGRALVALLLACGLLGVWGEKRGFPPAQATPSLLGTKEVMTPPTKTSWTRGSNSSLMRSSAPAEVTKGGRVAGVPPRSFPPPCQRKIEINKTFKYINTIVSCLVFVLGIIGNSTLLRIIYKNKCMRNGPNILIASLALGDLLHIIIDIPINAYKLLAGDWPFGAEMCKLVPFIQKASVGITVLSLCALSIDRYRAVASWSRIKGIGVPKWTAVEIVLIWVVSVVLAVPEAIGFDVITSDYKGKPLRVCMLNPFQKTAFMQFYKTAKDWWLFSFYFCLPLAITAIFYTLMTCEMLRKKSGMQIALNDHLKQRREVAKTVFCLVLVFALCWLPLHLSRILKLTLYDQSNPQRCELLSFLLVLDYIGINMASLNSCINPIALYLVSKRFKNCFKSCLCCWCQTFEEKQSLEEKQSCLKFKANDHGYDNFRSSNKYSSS
The experiment in a line: Ability to inhibit binding of [125I]-ET-1 to membranes prepared from […] rat cerebellum (Endothelin B receptor). In kind it is tissue-based.

As for `Cc1noc(NS(=O)(=O)c2ccccc2-c2c[nH]c3ccccc23)c1C`, the Ki (in general, a measure of affinity in units of concentration, obtained from inhibition or displacement) in assay [1] was greater than 200000 nM. Take `Cc1noc(NS(=O)(=O)c2ccccc2-c2cccnc2)c1C`: in assay [1], the Ki is greater than 200000 nM.

In turn, `Cc1noc(NS(=O)(=O)c2ccccc2-c2ccsc2)c1C` showed a Ki in assay [1] greater than 200000 nM. Same read-out and setting: the value for `Cc1noc(NS(=O)(=O)c2ccccc2-c2cc3ccccc3[nH]2)c1C` was 66000 nM. As to `Cc1noc(NS(=O)(=O)c2ccccc2-c2ncccn2)c1C`, the Ki in assay [2] was 8800 nM; in assay [1], greater than 200000 nM.

As to `Cc1noc(NS(=O)(=O)c2ccccc2-c2cccs2)c1C`, in assay [1], the Ki was greater than 200000 nM.

In assay [2], `Cc1noc(NS(=O)(=O)c2ccccc2-c2ccccn2)c1C` displayed a Ki of 820 nM. That is a sub-micromolar value. Turning to `Cc1noc(NS(=O)(=O)c2ccccc2Br)c1C`, affinity on Endothelin-1 receptor [3] was put at a Ki of 8000 nM.

For the molecule `Cc1noc(NS(=O)(=O)c2ccccc2-c2ccc(CC(C)C)cc2CNC=O)c1C`, the Ki on Endothelin-1 receptor [4] stood at 2 nM; in assay [5] it was 1200 nM. Taken in the same sequence, the figures for `CC(C)Cc1ccc(-c2ccccc2S(=O)(=O)Nc2ccc(Cl)nn2)cc1` were 400 nM and 44000 nM. Taken in the same sequence, the figures for `Cc1noc(NS(=O)(=O)c2ccccc2-c2ccc(CC(C)C)cc2NCCO)c1C` were 6.4 nM and 1600 nM. For the molecule `Cc1noc(NS(=O)(=O)c2ccccc2-c2ccc(OCc3ccccc3)cc2)c1C`, the Ki was 190 nM at Endothelin-1 receptor [4] and 8400 nM in assay [5]. Taken in the same sequence, the figures for `Cc1noc(NS(=O)(=O)c2ccccc2-c2ccc(CC(C)C)cc2N(C)C)c1C` were 330 nM and greater than 100000 nM. In the case of `CNC(=O)Nc1cc(CC(C)C)ccc1-c1ccccc1S(=O)(=O)Nc1onc(C)c1C`, the Ki at Endothelin-1 receptor [4] is 43 nM; in assay [5], 5400 nM. Taken in the same sequence, the figures for `Cc1noc(NS(=O)(=O)c2cccc(OCC(=O)O)c2-c2ccc(CC(C)C)cc2)c1C` were 42 nM and 4000 nM. `Cc1noc(NS(=O)(=O)c2ccccc2-c2ccc(C(C)(C)C)cc2)c1C`: the Ki on Endothelin-1 receptor [4] turned out to be 61 nM; in assay [5], 15000 nM. Regarding `CNc1cc(CC(C)C)ccc1-c1ccccc1S(=O)(=O)Nc1onc(C)c1C`, the Ki turned out to be 14 nM at Endothelin-1 receptor [4] and 2200 nM in assay [5]. Regarding `Cc1noc(NS(=O)(=O)c2ccccc2-c2ccc(CC(C)C)cc2CO)c1C`, the Ki at Endothelin-1 receptor [4] came out at 20 nM; in assay [5], 1300 nM. In the case of `Cc1noc(NS(=O)(=O)c2ccccc2-c2ccc(CC(C)(C)C)cc2)c1C`, the results for the Ki (on Endothelin-1 receptor [4]; in assay [5]) were 110 nM and 4100 nM, respectively. For `CCOC(=O)c1c(C)noc1NS(=O)(=O)c1ccccc1-c1ccc(CC(C)C)cc1`, the Ki on Endothelin-1 receptor [4] was 7200 nM; in assay [5] it was 42000 nM.
